Results as given in ChEMBL document CHEMBL1165893, “Synthesis, anticancer and antioxidant activities of 7-methoxyisoflavanone and 2,3-diarylchromanones” (Eur J Med Chem, 2010).
Active and inactive are the calls of the source. The rule behind the calls is not given here.

Legend:
HL-60 [1] = assay: Induction of apoptosis in human HL60 cells assessed as fragmentation of DNA after 48 hrs by electrophoresis; type: functional, cell-based
Procedure, shortened: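 HL60 cells exposed to test compound alongside untreated control. After 48 h, DNA extracted, run on 0.8% agarose gel with ethidium bromide, and fragmentation pattern imaged.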

HL-60 [2] = assay: Cytotoxicity against human HL60 cells after 5 days by MTT assay; type: functional; conditions: HL-60, 120 h
[3] = Cytotoxicity against human PBMC cells after 5 days by MTT assay; type: cell-based
Procedure, shortened: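 Cells seeded at 3 × 10^5 cells/mL in 96-well plates and kept at 37 °C in humidified 5% CO2 with test compound for 5 days. PBMC came from healthy donors. Viability read by MTT; CC50 calculated. Mean ± SD of three independent experiments, Student t-test.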

[4] = Antioxidant activity assessed as free radical scavenging activity by lipid peroxidation assay; type: functional
Procedure, shortened: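 Lipid peroxidation system initiated with 400 mM FeCl3 and 200 mM L-ascorbic acid (stock levels as printed). Test compound added at several concentrations; control without compound. Incubated 37 °C, 60 min. Stopped with 0.25 N HCl / 1.5% TCA / 0.375% thiobarbituric acid, boiled 15 min, cooled, centrifuged. Absorbance read at 532 nm; percent inhibition versus control used to derive EC50.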

HL-60 [5] = assay: Induction of apoptosis in human HL60 cells after 48 hrs using annexin V-propidium iodide staining by FACS analysis; type: functional, cell-based
Procedure, shortened: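 HL60 cells incubated with test compound at a concentration set from its CC50. Stained with FITC-Annexin V and analysed by flow cytometry, with treated-cell fluorescence compared against control cells.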

Row | Structure (SMILES) | Activity (HL-60 [1]) | CC50 (HL-60 [2]) [µM] | CC50 at 120 h [3] [µM] | EC50 [4] [µM] | Activity (HL-60 [5])
1 | CCOc1ccc2c(c1)OC(c1ccccc1)C(c1ccccc1)C2=O (centres undefined) | Active | > 2500 | > 2500 | 877 | –
2 | COc1ccc2c(c1)OC(c1ccc([N+](=O)[O-])cc1)C(c1ccccc1)C2=O (centres undefined) | Active | 73.2 | 595 | > 2500 | –
3 | COc1ccc2c(c1)OC(c1cccc([N+](=O)[O-])c1)C(c1ccccc1)C2=O (centres undefined) | Active | > 2500 | > 2500 | 130 | –
4 | COc1ccc2c(c1)OC(c1ccccc1)C(c1ccccc1)C2=O (centres undefined) | Active | 2330 | > 2500 | 500 | –
5 | COc1ccc2c(c1)OCC(c1ccccc1)C2=O (centres undefined) | Active | 82.6 | 521 | 965 | –
6 | COc1ccc2cc3[n+](cc2c1OC)CCc1cc2c(cc1-3)OCO2 | – | – | – | – | Active
7 | COc1ccc2c(c1)OC(c1ccc(Cl)cc1)C(c1ccccc1)C2=O (centres undefined) | Active | 2410 | > 2500 | 165 | –
8 | CCOc1ccc2c(c1)OC(c1ccc(Cl)cc1)C(c1ccccc1)C2=O (centres undefined) | Active | 514 | > 2500 | 578 | –
9 | CCOc1ccc2c(c1)OC(c1cccc([N+](=O)[O-])c1)C(c1ccccc1)C2=O (centres undefined) | Active | > 2500 | > 2500 | 193 | –
10 | CCOc1ccc2c(c1)OC(c1ccc([N+](=O)[O-])cc1)C(c1ccccc1)C2=O (centres undefined) | Active | 203 | 1360 | > 2500 | –
11 | O=c1[nH]cc(F)c(=O)[nH]1 [FLUOROURACIL] | – | 0.07 | – | – | –
12 | O=C1O[C@H]([C@@H](O)CO)C(O)=C1O [ASCORBIC ACID] | – | – | – | 754 | –
